Compounds with a hit are over-represented: about 4.6% of the library has one in this group of screens.
TAAR1 ag = agonists of human TAAR1; AID 624467; activation, % at 3 µM; CHO RD-HGA16 TAAR1, Fluo-8 calcium fluorescence; vehicle wells 0%, saturating PEA agonist 100%; Q96RJ0; hit rate 0.99% among 360,000;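 active = activation above the mean activation of all test compounds in the run plus 3 SD, cut at about 38% in these data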
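Assay system – CHO-derived RD-HGA16 cells with stable Gα16 and human TAAR1 · Compound dosing – one-point dosing at 3 µM (nominal) · Incubation – 17-24 h seeding, 75 min 37 °C dye, 30 min RT · Measured by – kinetic Fluo-8 calcium fluorescence · Control set – DMSO vehicle as 0%, PEA at EC100 as 100% · Repeats – single well for each compound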
CHO parental Ca = counter-screen: ATP calcium response change in parental CHO cells. parental CHO-K1, ATP-induced calcium, Fluo-8 fluorescence. hit rate 0.63% among 330,000. inhibition, % at 5.6 µM;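 active = inhibition above that plate's mean sample inhibition plus 3 SD, cut at about 26% in these data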
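Assay system: untransfected parental CHO cell line. Also added: ATP agonist challenge. Dosing: one dose, 5.6 µM nominal. Measured by: Fluo-8 fluorescence. Read-out: % inhibition. Benchmarks: ATP wells versus no-ATP DMSO wells. Repeats: no replicates.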
OX1R antag-1 = antagonists of human orexin 1 receptor; inhibition, % at 5 µM; AID 434989; CHO/OX1R cells, Fluo-8 calcium fluorescence, orexin A; hit rate 0.43% among 330,000;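 active = inhibition above its plate's threshold, mean inhibition of all tested compounds on the plate plus 3 SD, cut at about 37% in these data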
Target sequence (O43613 whole entry, looked up): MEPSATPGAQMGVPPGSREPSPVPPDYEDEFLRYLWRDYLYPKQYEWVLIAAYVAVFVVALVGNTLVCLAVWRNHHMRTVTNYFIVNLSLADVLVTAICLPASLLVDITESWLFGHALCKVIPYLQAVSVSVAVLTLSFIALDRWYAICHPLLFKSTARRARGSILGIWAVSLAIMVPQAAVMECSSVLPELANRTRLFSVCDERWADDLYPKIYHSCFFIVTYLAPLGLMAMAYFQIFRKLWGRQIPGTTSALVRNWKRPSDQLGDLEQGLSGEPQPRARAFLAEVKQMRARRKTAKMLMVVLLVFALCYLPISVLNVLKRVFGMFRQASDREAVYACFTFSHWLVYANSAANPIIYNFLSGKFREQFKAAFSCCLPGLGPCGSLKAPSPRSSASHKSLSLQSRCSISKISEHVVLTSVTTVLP
OX1R antag-2 = OX1R (human) antagonism; OX1R-expressing cells, FRET antagonist read-out; inhibition, % at 6.6 µM; hit rate 1.8% among 330,000; in the data active = inhibition mostly above about 38%, no sharp cut-off; inactive = mostly below about 40%
GPR7 antag = human neuropeptides B/W receptor 1 antagonism | P48145 | GPR7-expressing cells, fluorescence antagonist assay | inhibition, % at 4.4 µM | hit rate 1.1% among 290,000 | AID 1861; in the data active = inhibition above about 16%, passing the limit was not always enough;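 note: cells stimulated with the agonist NPW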
TAAR1 antag = antagonists of human TAAR1; CHO RD-HGA16 TAAR1, Fluo-8 calcium fluorescence, antagonist; inhibition, % at 3 µM; Q96RJ0; hit rate 1.5% among 360,000;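 active = inhibition above a per-plate cutoff, the mean inhibition of test compounds on that plate plus 3 SD, cut at about 49% in these data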
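Test system: CHO RD-HGA16 cells bearing hTAAR1 | Reagent: β-PEA, EC80 | Compound dosing: 3 µM, single point | Schedule: Dye loading 75 min at 37 °C, then 30 min room temperature | Signal: Calcium fluorescence with Fluo-8 | Evaluation: Percent inhibition of PEA-evoked calcium signal, max/basal emission ratio | Control set: DMSO-only wells and EC80 β-PEA-stimulated wells | Repeats: Singlicate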
A number is an active result.

Results for COc1ccc(-c2ccc3nnc(SCC(=O)N4CCCC4)n3n2)cc1 ?
TAAR1 ag: inactive; CHO parental Ca: inactive; OX1R antag-1: inactive; OX1R antag-2: 55; TAAR1 antag: inactive

How did Cc1sc(NC(=O)c2ccc(Cl)s2)c(C(N)=O)c1C do in these assays?
TAAR1 ag: inactive; CHO parental Ca: inactive; OX1R antag-1: inactive; OX1R antag-2: 47; GPR7 antag: inactive; TAAR1 antag: inactive

How did O=C(CCC1CCCCC1)NCCN1C2=NC[C@H](Cc3ccccc3)N2C[C@H]1Cc1ccc(O)cc1 do in these assays?
TAAR1 ag: inactive; CHO parental Ca: inactive; OX1R antag-1: inactive; OX1R antag-2: inactive; GPR7 antag: inactive; TAAR1 antag: inactive

What do the screens show for `Cc1ccc(-n2c(-c3ccc(Br)cc3)c[n+]3c2CCc2ccc4cccnc4c2-3)cc1`?
TAAR1 ag: inactive; CHO parental Ca: 84; OX1R antag-1: 90; OX1R antag-2: inactive; GPR7 antag: 65; TAAR1 antag: inactive

What do the screens show for `CC(=O)NNC(=O)CN1C(=O)/C(=C/c2ccccc2)SC1=S`?
TAAR1 ag: inactive; CHO parental Ca: inactive; OX1R antag-1: inactive; OX1R antag-2: inactive; GPR7 antag: 21; TAAR1 antag: inactive

How did CCOC(=O)c1c(-c2ccc(C)o2)csc1NC(=O)CN1CCOCC1 do in these assays?
TAAR1 ag: inactive; CHO parental Ca: inactive; OX1R antag-1: inactive; OX1R antag-2: inactive; GPR7 antag: inactive; TAAR1 antag: inactive

Results for COc1cc(-c2nc3ccccn3c2N)ccc1O ?
TAAR1 ag: inactive; CHO parental Ca: inactive; OX1R antag-1: inactive; OX1R antag-2: inactive; GPR7 antag: inactive; TAAR1 antag: inactive

How did CCCCCCCn1c(=O)c(C(=O)OC)c(N)c2ccccc21 do in these assays?
TAAR1 ag: inactive; CHO parental Ca: 58; OX1R antag-1: 41; OX1R antag-2: inactive; GPR7 antag: inactive; TAAR1 antag: inactive

How did COc1ccc(Cc2c(C3CCCCC3)nc3c(C)cc(Br)cn23)c(C)c1 do in these assays?
TAAR1 ag: inactive; TAAR1 antag: inactive

How did O=C(CCN1CCOCC1)NNC(=O)c1ccc([N+](=O)[O-])cc1[N+](=O)[O-] do in these assays?
TAAR1 ag: inactive; CHO parental Ca: inactive; OX1R antag-1: inactive; OX1R antag-2: 49; TAAR1 antag: inactive

Results for CCCCNC(=S)N(C)/N=C/c1ccc(OCC(=O)Nc2c(C)cc(C)cc2C)c(OC)c1 ?
TAAR1 ag: inactive; CHO parental Ca: inactive; OX1R antag-1: inactive; OX1R antag-2: inactive; GPR7 antag: inactive; TAAR1 antag: inactive

What do the screens show for `COC(=O)C1=C(C)N(Cc2ccccc2)C(=S)N[C@H]1c1cccc(C(F)(F)F)c1`?
TAAR1 ag: inactive; CHO parental Ca: inactive; OX1R antag-1: inactive; OX1R antag-2: inactive; TAAR1 antag: 56

How did CC(=O)Nc1ccc(NC(=O)CCn2nnc3ccccc32)cc1 do in these assays?
TAAR1 ag: inactive; CHO parental Ca: inactive; OX1R antag-1: inactive; OX1R antag-2: inactive; GPR7 antag: inactive; TAAR1 antag: inactive

How did COc1ccc(/C=C/C(=O)Nc2ccc3c(c2)CCC3)cc1OC do in these assays?
TAAR1 ag: inactive; CHO parental Ca: inactive; OX1R antag-1: inactive; OX1R antag-2: 73.2; GPR7 antag: inactive; TAAR1 antag: inactive

How did COc1cc(-c2nc3ccccc3nc2-c2ccc(O)c(OC)c2)ccc1O do in these assays?
TAAR1 ag: inactive; CHO parental Ca: inactive; OX1R antag-1: inactive; OX1R antag-2: inactive; GPR7 antag: inactive; TAAR1 antag: 53

How did COc1ccc(CCNC(=O)c2ccc3c(c2)S(=O)(=O)N=C2CCCCCN23)cc1OC do in these assays?
TAAR1 ag: inactive; TAAR1 antag: inactive

What do the screens show for `COc1cc(C(=O)NC(=S)NNC(=O)c2ccc3c(c2)OCO3)cc(OC)c1OC`?
TAAR1 ag: 52.0; CHO parental Ca: inactive; OX1R antag-1: inactive; OX1R antag-2: inactive; GPR7 antag: inactive; TAAR1 antag: inactive

What do the screens show for `C/C=C(/C)C(=O)O[C@@H]1c2c(ccc3ccc(=O)oc23)OC(C)(C)[C@@H]1OC(=O)/C(C)=C\C`?
TAAR1 ag: inactive; CHO parental Ca: 62; OX1R antag-1: inactive; OX1R antag-2: inactive; GPR7 antag: inactive; TAAR1 antag: inactive

How did CN(CC(=O)Nc1ccc(Cl)cc1)C1CCCCC1 do in these assays?
TAAR1 ag: inactive; CHO parental Ca: inactive; OX1R antag-1: inactive; OX1R antag-2: inactive; GPR7 antag: inactive; TAAR1 antag: inactive
